Data on one molecule can be found in ChEMBL document CHEMBL1781946, “Tricyclic thienopyridine-pyrimidones/thienopyrimidine-pyrimidones as orally efficacious mGluR1 antagonists for neuropathic pain” (Bioorg Med Chem Lett, 2009).

A short description of data set [1]: Permeability of the compound in human Caco2 cells. It is filed as ADME, cell-based. Conditions: Caco-2, read-out: permeability; call rule not given here.
Data set [2] can be described thus: Ratio of drug level in brain to plasma in rat at 10 mg/kg. Set-up: dose 10 mg/kg. Particulars: read-out: BPR. It is filed as ADME, organism-based.
In data set [3] the target is Metabotropic glutamate receptor 5 (Homo sapiens, UniProt P41594). Description: Antagonist activity at human mGluR5. It is filed as functional. The gist of the method: (§1)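 Receptor binding assays: IC50 on human mGlu1 and mGlu5 receptors, Ki on rat mGlu1 receptor. Each value is the average of at least three measurements. Standard error 10%, with assay-to-assay variability under twofold.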
Sequence of Metabotropic glutamate receptor 5 (P41594 whole entry): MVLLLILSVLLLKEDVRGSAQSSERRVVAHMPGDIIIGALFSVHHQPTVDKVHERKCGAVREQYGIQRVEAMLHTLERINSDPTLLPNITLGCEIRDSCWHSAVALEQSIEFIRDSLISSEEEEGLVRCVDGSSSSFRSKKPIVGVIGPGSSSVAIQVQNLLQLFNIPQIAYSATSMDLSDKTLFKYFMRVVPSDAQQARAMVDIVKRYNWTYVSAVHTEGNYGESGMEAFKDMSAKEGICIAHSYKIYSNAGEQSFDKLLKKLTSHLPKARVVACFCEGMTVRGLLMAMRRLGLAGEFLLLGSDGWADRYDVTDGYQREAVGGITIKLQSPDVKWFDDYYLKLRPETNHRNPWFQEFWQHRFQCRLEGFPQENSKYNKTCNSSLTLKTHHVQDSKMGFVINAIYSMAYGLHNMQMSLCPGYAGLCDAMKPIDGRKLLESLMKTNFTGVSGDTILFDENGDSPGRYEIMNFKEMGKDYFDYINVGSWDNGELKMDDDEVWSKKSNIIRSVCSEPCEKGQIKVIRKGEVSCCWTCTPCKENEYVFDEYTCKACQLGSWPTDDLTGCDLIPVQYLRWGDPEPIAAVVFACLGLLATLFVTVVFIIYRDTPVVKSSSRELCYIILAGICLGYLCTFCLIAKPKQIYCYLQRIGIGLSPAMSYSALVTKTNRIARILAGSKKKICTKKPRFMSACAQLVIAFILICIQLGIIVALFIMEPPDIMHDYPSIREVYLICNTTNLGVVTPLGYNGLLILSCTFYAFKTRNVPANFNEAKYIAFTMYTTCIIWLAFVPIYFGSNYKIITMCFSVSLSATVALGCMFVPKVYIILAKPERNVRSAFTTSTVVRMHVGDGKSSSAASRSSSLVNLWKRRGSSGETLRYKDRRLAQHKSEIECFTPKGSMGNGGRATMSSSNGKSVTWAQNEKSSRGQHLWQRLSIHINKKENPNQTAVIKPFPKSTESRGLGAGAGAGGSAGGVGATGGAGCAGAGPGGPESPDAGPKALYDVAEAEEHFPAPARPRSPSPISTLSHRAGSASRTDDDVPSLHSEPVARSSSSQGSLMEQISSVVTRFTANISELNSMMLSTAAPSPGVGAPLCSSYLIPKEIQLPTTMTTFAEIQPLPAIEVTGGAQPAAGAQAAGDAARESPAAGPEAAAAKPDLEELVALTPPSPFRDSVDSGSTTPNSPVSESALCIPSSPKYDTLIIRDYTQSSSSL

The nature of data set [4]: Drug efflux assessed as P-gp-mediated efflux by efflux substrate assay. It is filed as ADME.
Data set [5] concerns the target Voltage-gated inwardly rectifying potassium channel KCNH2 (Homo sapiens, UniProt Q12809). Description: Inhibition of human ERG.
The test system of data set [6] is Rattus norvegicus. Description: Inhibition of neuropathic pain in po dosed rat spinal nerve ligation model. It is filed as functional.
Data set [7] has as its system Rattus norvegicus. Kind of data set: AUC in rat 10 mg/kg. Conditions: in vivo. It is filed as ADME, organism-based, Plasma. Further details: dose 10 mg/kg.
A short description of data set [8]: Bioavailability in rat at 10 mg/kg. The data set is classed as ADME, organism-based. Particulars: in vivo.
For data set [9], the target named is Metabotropic glutamate receptor 1 (Rattus norvegicus, UniProt P23385). Kind of data set: Antagonist activity at rat mGluR1. The data set is classed as functional. In outline:
as §1

A short description of data set [10]: Drug level in rat brain at 10 mg/kg measured at 6 hrs post dose. It is filed as ADME, organism-based. Set-up: dose 10 mg/kg. Conditions: read-out: Drug uptake.

Bounds are passed on as bounds.

Sequence of Metabotropic glutamate receptor 1 (P23385 whole entry): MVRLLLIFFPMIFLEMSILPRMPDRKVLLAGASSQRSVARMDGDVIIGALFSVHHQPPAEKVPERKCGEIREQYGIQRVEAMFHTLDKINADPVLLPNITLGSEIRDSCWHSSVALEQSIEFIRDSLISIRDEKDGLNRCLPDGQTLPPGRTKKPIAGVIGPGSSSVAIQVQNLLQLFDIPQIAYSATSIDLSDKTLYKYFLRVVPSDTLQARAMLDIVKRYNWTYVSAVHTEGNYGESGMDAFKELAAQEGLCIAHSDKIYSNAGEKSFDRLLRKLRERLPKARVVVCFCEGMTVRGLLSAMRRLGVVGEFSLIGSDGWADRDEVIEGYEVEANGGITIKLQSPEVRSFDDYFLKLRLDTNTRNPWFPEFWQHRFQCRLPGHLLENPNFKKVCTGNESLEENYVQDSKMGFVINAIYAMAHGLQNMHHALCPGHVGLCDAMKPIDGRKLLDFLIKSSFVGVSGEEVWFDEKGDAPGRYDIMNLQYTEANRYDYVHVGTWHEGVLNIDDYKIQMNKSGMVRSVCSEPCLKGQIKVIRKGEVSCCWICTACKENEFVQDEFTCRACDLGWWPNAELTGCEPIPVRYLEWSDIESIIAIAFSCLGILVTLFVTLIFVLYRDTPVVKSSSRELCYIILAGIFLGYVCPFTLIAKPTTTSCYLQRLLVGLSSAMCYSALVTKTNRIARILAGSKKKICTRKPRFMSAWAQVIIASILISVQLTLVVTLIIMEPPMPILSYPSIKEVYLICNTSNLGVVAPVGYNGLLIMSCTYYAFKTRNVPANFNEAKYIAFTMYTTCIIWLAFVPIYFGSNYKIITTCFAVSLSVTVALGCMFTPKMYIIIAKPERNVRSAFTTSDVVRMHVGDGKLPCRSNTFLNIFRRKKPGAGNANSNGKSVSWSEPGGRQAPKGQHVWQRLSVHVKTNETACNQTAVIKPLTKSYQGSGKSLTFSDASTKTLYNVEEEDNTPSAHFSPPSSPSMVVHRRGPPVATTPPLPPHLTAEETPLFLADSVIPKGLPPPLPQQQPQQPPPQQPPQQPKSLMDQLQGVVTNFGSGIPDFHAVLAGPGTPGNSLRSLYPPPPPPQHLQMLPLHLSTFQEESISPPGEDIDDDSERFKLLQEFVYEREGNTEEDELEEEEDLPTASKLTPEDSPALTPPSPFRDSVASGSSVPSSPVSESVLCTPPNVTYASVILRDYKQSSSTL
Sequence of Voltage-gated inwardly rectifying potassium channel KCNH2 (Q12809 whole entry): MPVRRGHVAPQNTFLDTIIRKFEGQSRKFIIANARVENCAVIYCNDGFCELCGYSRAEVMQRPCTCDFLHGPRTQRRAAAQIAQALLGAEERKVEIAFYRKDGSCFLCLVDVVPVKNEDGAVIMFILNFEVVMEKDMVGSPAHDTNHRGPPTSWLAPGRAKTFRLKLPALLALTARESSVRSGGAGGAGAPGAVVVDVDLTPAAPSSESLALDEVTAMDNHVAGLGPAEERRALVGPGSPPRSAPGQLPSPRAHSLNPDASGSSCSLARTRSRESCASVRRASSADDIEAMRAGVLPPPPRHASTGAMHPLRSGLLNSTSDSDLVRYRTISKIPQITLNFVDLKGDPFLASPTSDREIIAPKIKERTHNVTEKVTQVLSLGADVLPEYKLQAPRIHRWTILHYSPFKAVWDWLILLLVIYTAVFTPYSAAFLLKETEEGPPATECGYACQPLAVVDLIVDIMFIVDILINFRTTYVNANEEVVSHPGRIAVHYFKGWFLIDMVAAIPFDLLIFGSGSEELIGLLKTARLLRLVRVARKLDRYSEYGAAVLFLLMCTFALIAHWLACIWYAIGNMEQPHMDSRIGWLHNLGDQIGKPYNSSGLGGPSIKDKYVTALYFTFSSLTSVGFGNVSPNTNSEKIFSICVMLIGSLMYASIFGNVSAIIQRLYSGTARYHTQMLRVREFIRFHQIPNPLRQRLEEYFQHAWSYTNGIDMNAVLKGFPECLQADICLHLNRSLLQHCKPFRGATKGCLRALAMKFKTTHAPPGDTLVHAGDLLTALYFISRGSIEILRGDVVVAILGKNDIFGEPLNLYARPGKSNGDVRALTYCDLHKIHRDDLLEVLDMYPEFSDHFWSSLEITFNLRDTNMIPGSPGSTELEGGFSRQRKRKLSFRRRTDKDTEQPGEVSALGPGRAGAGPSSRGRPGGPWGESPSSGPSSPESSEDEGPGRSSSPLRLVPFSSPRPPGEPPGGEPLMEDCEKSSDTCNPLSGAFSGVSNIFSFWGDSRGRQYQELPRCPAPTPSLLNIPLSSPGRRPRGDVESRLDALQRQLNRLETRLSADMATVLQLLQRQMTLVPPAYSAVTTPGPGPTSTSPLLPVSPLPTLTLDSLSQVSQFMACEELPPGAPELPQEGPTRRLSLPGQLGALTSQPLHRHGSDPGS

Turning to `C#CCNc1ccnc2sc3c(=O)n(-c4ccc(Cl)cc4)cnc3c12`, in data set [1], the Papp turned out to be 43 ×10⁻⁶ cm/s. The Kp in data set [2] amounted to 1.8. In addition, the IC50 in [3] is > 3000 nM. In [4], the Activity result is given as “Not Active”. The “inhibition (INH)” value in data set [5] is listed as “Not Active”. For the same molecule, the 50% effect level with Rattus norvegicus [6] (ED50) was put at a dose of 3.3 mg/kg. The molecule further registered an AUC in the data set with Rattus norvegicus [7] of 427 ng·h/mL. In data set [8], the bioavailability worked out at 16%. Further, affinity in data set [9] was put at a Ki of 0.6 nM. For the same molecule, the concentration at 6 h in data set [10] turned out to be 67 ng/g.
